Laboratory results: ChEMBL document CHEMBL1123146, “Design, synthesis, and evaluation of omega-iodovinyl- and omega-iodoalkyl-substituted methyl-branched long-chain fatty acids” (J Med Chem, 1985)

How the values were obtained:
Rattus norvegicus [1] = assay: Distribution of radioactivity was measured in thyroid tissue of unfasted Fischer 344 rats administered intravenously after 60 minutes (radiolabeled with [125I]-; format: ADME, organism-based, Thyroid gland; details: in vivo, iv, 1 h
How it was run: (§1)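 Female Fischer 344 rats (10-12 weeks, 170-200 g), fed ad libitum before and during the experiment, five per time point. The radioiodinated fatty acid was dissolved in 0.5 mL absolute ethanol, added dropwise to stirred 6% BSA at ~40 °C (final ethanol 10%), filtered at 0.22 µm, and injected in 0.5 mL into a lateral tail vein under ether anesthesia.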

Rattus norvegicus [2] = assay: Distribution of radioactivity was measured in blood tissue of unfasted Fischer 344 rats administered intravenously after 60 minutes (radiolabeled with [125I]-; format: ADME, organism-based; details: in vivo, iv, 1 h
How it was run: (§2)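 Female Fischer 344 rats, 10–12 weeks old (170–200 g), with food and water ad libitum, five per time point. The radioiodinated fatty acid was dissolved in ethanol, added to 6% BSA at ~40 °C (final 10% ethanol), filtered, and injected into a lateral tail vein (0.5 mL) under ether anesthesia. Blood was taken by cardiac puncture; organs were rinsed, blotted, weighed and gamma-counted against injectate standards. Output is % injected dose/g.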

Rattus norvegicus [3] = assay: Distribution of radioactivity was measured in lung tissue of unfasted Fischer 344 rats administered intravenously after 30 minutes (radiolabeled with [125I]-; format: ADME, organism-based; details: in vivo, iv, 0.5 h; how it was run: as §2
Rattus norvegicus [4] = assay: Mean heart/blood tissue of unfasted Fischer 344 rats administered intravenous after 15 minutes (radiolabeled with [125I]-; format: ADME, organism-based; details: in vivo, 0.25 h; how it was run: as §1
Rattus norvegicus [5] = assay: Distribution of radioactivity was measured in lung tissue of unfasted Fischer 344 rats administered intravenously after 15 minutes (radiolabeled with [125I]-; format: ADME, organism-based; details: in vivo, iv, 0.25 h; how it was run: as §2
Rattus norvegicus [6] = assay: Distribution of radioactivity was measured in heart tissue of unfasted Fischer 344 rats administered intravenously after 30 minutes (radiolabeled with [125I]-; format: ADME, organism-based; details: in vivo, iv, 0.5 h; how it was run: as §2
Rattus norvegicus [7] = assay: Distribution of radioactivity was measured in thyroid tissue of unfasted Fischer 344 rats administered intravenously after 5 minutes (radiolabeled with [125I]-; format: ADME, organism-based, Thyroid gland; details: in vivo, iv; how it was run: as §2
Rattus norvegicus [8] = assay: Distribution of radioactivity was measured in liver tissue of unfasted Fischer 344 rats administered intravenously after 5 minutes (radiolabeled with [125I]-; format: ADME, organism-based; details: in vivo, iv; how it was run: as §2
Rattus norvegicus [9] = assay: Mean heart/blood tissue of unfasted Fischer 344 rats administered intravenous after 2 minutes (radiolabeled with [125I]-; format: ADME, organism-based; details: in vivo; how it was run: as §1
Rattus norvegicus [10] = assay: Mean heart/blood tissue of unfasted Fischer 344 rats administered intravenous after 30 minutes (radiolabeled with [125I]-; format: ADME, organism-based; details: in vivo, 0.5 h; how it was run: as §1
Rattus norvegicus [11] = assay: Distribution of radioactivity was measured in lung tissue of unfasted Fischer 344 rats administered intravenously after 60 minutes (radiolabeled with [125I]-; format: ADME, organism-based; details: in vivo, iv, 1 h; how it was run: as §2
Rattus norvegicus [12] = assay: Distribution of radioactivity was measured in kidney tissue of unfasted Fischer 344 rats administered intravenously after 30 minutes (radiolabeled with [125I]-; format: ADME, organism-based; details: in vivo, iv, 0.5 h; how it was run: as §2
Rattus norvegicus [13] = assay: Distribution of radioactivity was measured in thyroid tissue of unfasted Fischer 344 rats administered intravenously after 15 minutes (radiolabeled with [125I]-; format: ADME, organism-based, Thyroid gland; details: in vivo, iv, 0.25 h; how it was run: as §2
Rattus norvegicus [14] = assay: Distribution of radioactivity was measured in blood tissue of unfasted Fischer 344 rats administered intravenously after 5 minutes (radiolabeled with [125I]-; format: ADME, organism-based; details: in vivo, iv; how it was run: as §2
Rattus norvegicus [15] = assay: Distribution of radioactivity was measured in liver tissue of unfasted Fischer 344 rats administered intravenously after 60 minutes (radiolabeled with [125I]-; format: ADME, organism-based; details: in vivo, iv, 1 h; how it was run: as §2
Rattus norvegicus [16] = assay: Distribution of radioactivity was measured in blood tissue of unfasted Fischer 344 rats administered intravenously after 30 minutes (radiolabeled with [125I]-; format: ADME, organism-based; details: in vivo, iv, 0.5 h; how it was run: as §2
Rattus norvegicus [17] = assay: Distribution of radioactivity was measured in kidney tissue of unfasted Fischer 344 rats administered intravenously after 5 minutes (radiolabeled with [125I]-; format: ADME, organism-based; details: in vivo, iv; how it was run: as §2
Rattus norvegicus [18] = assay: Distribution of radioactivity was measured in lung tissue of unfasted Fischer 344 rats administered intravenously after 5 minutes (radiolabeled with [125I]-; format: ADME, organism-based; details: in vivo, iv; how it was run: as §2
Rattus norvegicus [19] = assay: Distribution of radioactivity was measured in lung tissue of unfasted Fischer 344 rats administered intravenously after 2 minutes (radiolabeled with [125I]-; format: ADME, organism-based; details: in vivo, iv; how it was run: as §2
Rattus norvegicus [20] = assay: Distribution of radioactivity was measured in heart tissue of unfasted Fischer 344 rats administered intravenously after 2 minutes (radiolabeled with [125I]-; format: ADME, organism-based; details: in vivo, iv; how it was run: as §2
Rattus norvegicus [21] = assay: Distribution of radioactivity was measured in liver tissue of unfasted Fischer 344 rats administered intravenously after 30 minutes (radiolabeled with [125I]-; format: ADME, organism-based; details: in vivo, iv, 0.5 h; how it was run: as §2
Rattus norvegicus [22] = assay: Distribution of radioactivity was measured in kidney tissue of unfasted Fischer 344 rats administered intravenously after 15 minutes (radiolabeled with [125I]-; format: ADME, organism-based; details: in vivo, iv, 0.25 h; how it was run: as §2
Rattus norvegicus [23] = assay: Distribution of radioactivity was measured in liver tissue of unfasted Fischer 344 rats administered intravenously after 15 minutes (radiolabeled with [125I]-; format: ADME, organism-based; details: in vivo, iv, 0.25 h; how it was run: as §2
Rattus norvegicus [24] = assay: Distribution of radioactivity was measured in blood tissue of unfasted Fischer 344 rats administered intravenously after 2 minutes (radiolabeled with [125I]-; format: ADME, organism-based; details: in vivo, iv; how it was run: as §2
Rattus norvegicus [25] = assay: Distribution of radioactivity was measured in blood tissue of unfasted Fischer 344 rats administered intravenously after 15 minutes (radiolabeled with [125I]-; format: ADME, organism-based; details: in vivo, iv, 0.25 h; how it was run: as §2
Rattus norvegicus [26] = assay: Distribution of radioactivity was measured in kidney tissue of unfasted Fischer 344 rats administered intravenously after 60 minutes (radiolabeled with [125I]-; format: ADME, organism-based; details: in vivo, iv, 1 h; how it was run: as §2
Rattus norvegicus [27] = assay: Distribution of radioactivity was measured in kidney tissue of unfasted Fischer 344 rats administered intravenously after 2 minutes (radiolabeled with [125I]-; format: ADME, organism-based; details: in vivo, iv; how it was run: as §2
Rattus norvegicus [28] = assay: Distribution of radioactivity was measured in heart tissue of unfasted Fischer 344 rats administered intravenously after 60 minutes (radiolabeled with [125I]-; format: ADME, organism-based; details: in vivo, iv, 1 h; how it was run: as §2
Rattus norvegicus [29] = assay: Mean heart/blood tissue of unfasted Fischer 344 rats administered intravenous after 5 minutes (radiolabeled with [125I]-; format: ADME, organism-based; details: in vivo; how it was run: as §1
Rattus norvegicus [30] = assay: Distribution of radioactivity was measured in heart tissue of unfasted Fischer 344 rats administered intravenously after 5 minutes (radiolabeled with [125I]-; format: ADME, organism-based; details: in vivo, iv; how it was run: as §2
Rattus norvegicus [31] = species on record: Rattus norvegicus; assay: Specific activity was determined with radioiodinated iodine-123; format: functional
Rattus norvegicus [32] = assay: Distribution of radioactivity was measured in liver tissue of unfasted Fischer 344 rats administered intravenously after 2 minutes (radiolabeled with [125I]-; format: ADME, organism-based; details: in vivo, iv; how it was run: as §2
Rattus norvegicus [33] = assay: Mean heart/blood tissue of unfasted Fischer 344 rats administered intravenous after 60 minutes (radiolabeled with [125I]-; format: ADME, organism-based; details: other tissue, 1 h; how it was run: as §1
Rattus norvegicus [34] = assay: Distribution of radioactivity was measured in thyroid tissue of unfasted Fischer 344 rats administered intravenously after 2 minutes (radiolabeled with [125I]-; format: ADME, organism-based, Thyroid gland; details: in vivo, iv; how it was run: as §2
Rattus norvegicus [35] = species on record: Rattus norvegicus; assay: Specific activity was determined with radioiodinated iodine-125; format: functional
Rattus norvegicus [36] = assay: Distribution of radioactivity was measured in thyroid tissue of unfasted Fischer 344 rats administered intravenously after 30 minutes (radiolabeled with [125I]-; format: ADME, organism-based, Thyroid gland; details: in vivo, iv, 0.5 h; how it was run: as §2
Rattus norvegicus [37] = assay: Distribution of radioactivity was measured in heart tissue of unfasted Fischer 344 rats administered intravenously after 15 minutes (radiolabeled with [125I]-; format: ADME, organism-based; details: in vivo, iv, 0.25 h; how it was run: as §2

Distribution (Rattus norvegicus [1]): 65.4% | Distribution (Rattus norvegicus [2]): 0.37% | Distribution (Rattus norvegicus [3]): 0.89% | Distribution (Rattus norvegicus [4]): 7.4% | Distribution (Rattus norvegicus [5]): 0.83% | Distribution (Rattus norvegicus [6]): 4.12% | Distribution (Rattus norvegicus [7]): 9.49% | Distribution (Rattus norvegicus [8]): 7.81% | Distribution (Rattus norvegicus [9]): 3.7% | Distribution (Rattus norvegicus [10]): 6.9% | Distribution (Rattus norvegicus [11]): 0.73% | Distribution (Rattus norvegicus [12]): 0.71% | Distribution (Rattus norvegicus [13]): 16.9% | Distribution (Rattus norvegicus [14]): 0.67% | Distribution (Rattus norvegicus [15]): 4.73% | Distribution (Rattus norvegicus [16]): 0.59% | Distribution (Rattus norvegicus [17]): 0.92% | Distribution (Rattus norvegicus [18]): 1.18% | Distribution (Rattus norvegicus [19]): 1.42% | Distribution (Rattus norvegicus [20]): 3.93% | Distribution (Rattus norvegicus [21]): 5.97% | Distribution (Rattus norvegicus [22]): 0.66% | Distribution (Rattus norvegicus [23]): 8.44% | Distribution (Rattus norvegicus [24]): 1.05% | Distribution (Rattus norvegicus [25]): 0.41% | Distribution (Rattus norvegicus [26]): 0.67% | Distribution (Rattus norvegicus [27]): 0.95% | Distribution (Rattus norvegicus [28]): 3.08% | Distribution (Rattus norvegicus [29]): 5.6% | Distribution (Rattus norvegicus [30]): 3.74% | Distribution (Rattus norvegicus [32]): 8.32% | Distribution (Rattus norvegicus [33]): 8.3% | Distribution (Rattus norvegicus [34]): 7.21% | Distribution (Rattus norvegicus [36]): 29.4% | Distribution (Rattus norvegicus [37]): 3.47%
Compound: CC(CCCCCCCCCCCCCC/C=C/I)CC(=O)O (configuration not stated)
Specific activity (Rattus norvegicus [31]): 4.98 Ci mM-1 | Specific activity (Rattus norvegicus [35]): 7.08 Ci mM-1
